The RNAGym collection of RNA variant scans (doi:10.1126/science.aae0568)
This sample holds only a part of the variants without activity.

B1: tRNA (parent)
chain: GUUCCGUUGGCGUAAUGGUAACGCGUCUCCCUCCUAAGGAGAAGACUGCGGGUUCGAGUCCCGUACGGAACG

Variants of: B1
Assay: yeast fitness relative to wild type (ratio to wild type); higher = fitter; tRNA-Arg(CCU), competitive growth, 37 C, YPD
Outline: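 Changes in genotype frequencies gave Darwinian fitness relative to wild type. Frequencies were read by 100-nucleotide paired-end sequencing of gene amplicons before and after pooled Saccharomyces cerevisiae strains, carrying tRNA-Arg(CCU) gene variants at the native locus, were competed in YPD at 37°C for 24 hours in six replicates. A genotype was kept only with ≥ 100 starting reads, and estimates < 0.5 were set to 0.5.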

A20U C22G U47C and A21C U28G C33U C34U A43U G50A A69C cannot be ordered by yeast fitness: ≤ 0.5 for the first, ≤ 0.5 for the second.

First: A21C U26A A40U
Second: A20U C30G
The yeast fitness of the first is lower: 0.534 for the first, 0.61 for the second.

A21C U32A U35C and A20U C24G G63A A65U cannot be ordered by yeast fitness: ≤ 0.5 for the first, ≤ 0.5 for the second.

Going from A20U G41C to A20U C22U C24U, the yeast fitness falls from 0.753 to ≤ 0.5.

Going from A20U C27A to A20U C27U, the yeast fitness rises from 0.717 to 1.05.

Compared with A20U C29U A57G A65G, A20U G63C is higher in yeast fitness: ≤ 0.5 for the first, 0.649 for the second.

Compared with A20U G50A U59C, A21C C24A A65C is lower in yeast fitness: 0.619 for the first, ≤ 0.5 for the second.

Compared with A20U G25A A69U, A20U A43G G58A is higher in yeast fitness: 0.838 for the first, 0.91 for the second.

A20U C34A G38A U59A and A20U C24G C31G G52A C55G C61U cannot be ordered by yeast fitness: ≤ 0.5 for the first, ≤ 0.5 for the second.

First: A20U C30A G52A A65U
Second: A20U G50C
The yeast fitness of the first is lower: ≤ 0.5 for the first, 0.638 for the second.

A20U C31G C55G C60G C66U A70U and A20U G39C A40G C49U C55G cannot be ordered by yeast fitness: ≤ 0.5 for the first, ≤ 0.5 for the second.

First: A21C A37G C49A C60G C66A
Second: A20U C31U C62U
The yeast fitness of the first is lower: ≤ 0.5 for the first, 0.826 for the second.

A21C C27G U28A C29U C34U C62U G63C and A20U C30G C33A G50A G52A C60U C61G G67A cannot be ordered by yeast fitness: ≤ 0.5 for the first, ≤ 0.5 for the second.

Compared with A21C A42G A69C A70G, A20U G23A C49U is higher in yeast fitness: 0.543 for the first, 0.609 for the second.

Compared with A20U C27A A40C C46A, A20U C29G C49G G63C is higher in yeast fitness: ≤ 0.5 for the first, 0.543 for the second.

A20U U28A C31U C55G A57C and A20U C22U C33A C66A cannot be ordered by yeast fitness: ≤ 0.5 for the first, ≤ 0.5 for the second.

A21C C30U U32G U53C G67A and A20U G38C C46A cannot be ordered by yeast fitness: ≤ 0.5 for the first, ≤ 0.5 for the second.

A20U C34A G58C C62A A69C and A21C A36G G67C cannot be ordered by yeast fitness: ≤ 0.5 for the first, ≤ 0.5 for the second.

Going from A21C C46U A69C to A21C C31A C33G A45G G48A A65U, the yeast fitness falls from 0.668 to ≤ 0.5.

First: A21C G23A G52C A57C
Second: A21C U32C
The yeast fitness of the first is lower: ≤ 0.5 for the first, 0.864 for the second.

Compared with A21C C31A C33G A45G G48A, A21C C62G A65C is lower in yeast fitness: 0.579 for the first, ≤ 0.5 for the second.

Going from A21C C30G U54C C55G A70G to A20U A42G A65G, the yeast fitness rises from ≤ 0.5 to 0.689.

Compared with A20U G23C U53A C55U, A21C C46G C49G is higher in yeast fitness: ≤ 0.5 for the first, 0.655 for the second.

First: A20U C31U A57U
Second: A20U C31G
The yeast fitness of the first is lower: 0.567 for the first, 0.865 for the second.

Going from A21C A57G to A21C A57C, the yeast fitness falls from 0.708 to 0.548.

First: A20U U35C G44C
Second: A21C C29G G51A
The yeast fitness of the first is higher: 0.592 for the first, 0.529 for the second.

First: A20U G23A A36U
Second: A20U G25A C27G G67A
The yeast fitness of the first is lower: 0.515 for the first, 0.542 for the second.

Compared with A21C G58C A65U, A20U C24U A43G U59A is lower in yeast fitness: 0.521 for the first, ≤ 0.5 for the second.

A20U G51C A65G and A21C A37C A69U cannot be ordered by yeast fitness: ≤ 0.5 for the first, ≤ 0.5 for the second.

Going from A21C C34U C49U to A21G A37C A43U, the yeast fitness rises from ≤ 0.5 to 0.618.

Compared with A20U U28C, A21C C46U A65U is lower in yeast fitness: 0.934 for the first, 0.556 for the second.

Compared with A21G A36G A65C, A20U U28A C33U is lower in yeast fitness: 0.664 for the first, ≤ 0.5 for the second.

Going from A21C C29A G52A C55G A57C A69C to A21C A70C, the yeast fitness rises from ≤ 0.5 to 0.798.

Compared with A20U G25A C49G, A20U C34G G38C is lower in yeast fitness: 0.619 for the first, ≤ 0.5 for the second.

Compared with A21C C27A U28A A45G A69C, A21C C22G G38C is higher in yeast fitness: ≤ 0.5 for the first, 0.52 for the second.

Compared with A21C C22U C31U C33U C62A, A20U A42C is higher in yeast fitness: 0.61 for the first, 0.648 for the second.

Compared with A20U A40G A42G G50A, A20U G39C is higher in yeast fitness: ≤ 0.5 for the first, 0.81 for the second.

Compared with A20U C31U G56A C61U, A20U C66A is higher in yeast fitness: ≤ 0.5 for the first, 0.612 for the second.

First: A20U C61U C66U
Second: A20U C27G C29A
The yeast fitness of the first is higher: 0.559 for the first, ≤ 0.5 for the second.

Going from A21C A37U A42U C46G U47G to A21G A40C G50C, the yeast fitness falls from 0.534 to ≤ 0.5.

Compared with A21C C46U G67A, A20U C31U G56A A69C is lower in yeast fitness: 0.619 for the first, ≤ 0.5 for the second.

A21C G23U showed a yeast fitness of 0.714.
